# PAD4 inh: human PAD4 inhibitors, primary screen, biochemical, fluorescence polarization, 1536-well format; inhibition, % at 6.36 µM; recombinant PAD4, RCA probe fluorescence polarization; actives 0.41% (n = 330,000); Protein-arginine deiminase type-4 (Homo sapiens), Q9UM07;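 active = percent inhibition above a cutoff equal to the mean of all tested compounds plus 3 SD, cut at about 15% in these data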;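 also: 0% = PAD4 with RCA probe and DMSO and 100% = probe without PAD4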
# PRMT1 inh: PRMT1 methyltransferase inhibitors, primary screen, biochemical, fluorescence polarization; Protein arginine N-methyltransferase 1 (Homo sapiens), Q99873; recombinant PRMT1, activity-based probe fluorescence polarization; inhibition, % at 2.79 µM; actives 1.3% (n = 370,000); AID 652257, 2013;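 active = inhibition above about 21% made by adding two undisclosed values, limit read from the data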
# GSTO1 counter: inhibitors of recombinant GSTO1, primary screen, counter-screen for RBBP9 inhibitor project, biochemical, fluorescence polarization. AID 1974, 2009. actives 1.1% (n = 300,000). Glutathione S-transferase omega-1 (Homo sapiens), P78417. activity-based probe fluorescence polarization. inhibition, % at 5.96 µM;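 active = inhibition above the campaign mean inhibition plus 3 SD, cut at about 35% in these data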;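 also: 0% = GSTO1-1 with DMSO and 100% = wells lacking GSTO1-1 enzyme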
# Target sequence (P78417 whole entry, looked up): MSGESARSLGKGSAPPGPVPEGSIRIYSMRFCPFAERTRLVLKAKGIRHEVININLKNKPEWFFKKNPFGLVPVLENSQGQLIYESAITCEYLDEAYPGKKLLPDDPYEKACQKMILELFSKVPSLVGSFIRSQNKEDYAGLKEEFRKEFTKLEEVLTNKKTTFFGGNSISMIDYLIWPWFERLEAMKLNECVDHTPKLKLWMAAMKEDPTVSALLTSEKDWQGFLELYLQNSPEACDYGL
# E coli Lon inh: inhibitors of E. coli Lon protease, primary screen, biochemical, fluorescence polarization; P0A9M0; purified E. coli Lon protease; inhibition, % at 7.94 µM; actives 0.42% (n = 360,000); AID 602123, 2011; in the data active = inhibition above about 13%, passing the limit was not always enough;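 also: 0% = enzyme with probe and DMSO and 100% = no enzyme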
# TDP2 absorb: human TDP2 enzyme inhibitors, primary screen, biochemical, epi absorbance, recombinant enzyme | T5PNP hydrolysis, p-nitrophenol absorbance 415 nm | inhibition, % at 12.8 µM | actives 0.34% (n = 370,000);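 active = inhibition above the mean of all tested compounds plus 3 SD, set per campaign, cut at about 25% in these data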;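 also: 0% = DMSO with enzyme and 100% = buffer with substrate but no TDP2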
# Target sequence (O95551 whole entry, looked up): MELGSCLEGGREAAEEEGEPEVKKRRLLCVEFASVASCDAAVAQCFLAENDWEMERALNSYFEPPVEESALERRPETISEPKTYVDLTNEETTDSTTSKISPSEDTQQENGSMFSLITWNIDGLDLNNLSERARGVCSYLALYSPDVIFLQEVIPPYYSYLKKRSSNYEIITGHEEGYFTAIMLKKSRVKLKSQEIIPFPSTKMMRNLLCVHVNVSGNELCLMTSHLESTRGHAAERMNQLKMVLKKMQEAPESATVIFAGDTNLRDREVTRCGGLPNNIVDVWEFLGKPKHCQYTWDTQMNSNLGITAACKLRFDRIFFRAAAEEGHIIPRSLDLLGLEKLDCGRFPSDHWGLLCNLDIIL
#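 Incubation: 2 h at 37 °C; Test system: recombinant human TDP2; Quantity: enzyme 120 nM; Read-out basis: percent inhibition; Medium: 50 mM Tris-HCl pH 7.5 with Mg2+, KCl, DTT, BSA; Repeats: single replicate; Compound: 12.8 µM single point, 1% DMSO; Signal: epi absorbance; Reagent: 5 mM T5PNP chromogenic substrate; Benchmarks: no-enzyme high, DMSO-plus-enzyme low.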
# TDP2 inh conf: human TDP2 enzyme inhibitors, retest, confirmation, biochemical, epi absorbance, recombinant enzyme; shares compounds with TDP2 absorb; absorbance read-out; inhibition, % at 12.8 µM; actives 22% (n = 1,100); in the data active = inhibition above about 25%;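 also: 0% = vehicle with enzyme and 100% = no enzyme buffer only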
# * hit, by the source's call; . = no result given. In the library only some 2.5% were active in any assay of this set; here they are far more common.
SMILES,PAD4 inh,PRMT1 inh,GSTO1 counter,E coli Lon inh,TDP2 absorb,TDP2 inh conf
CCN1CCN(CC(=O)Nc2ccc(C(C)=O)cc2)CC1,1,4,-8,6,38*,-3
COC1=C[C@H](C(=O)NCCNC(C)=O)[C@@]2(C)Cc3ccccc3[C@H]2CC1=O,.,0,.,.,-7,.
CCOP(=O)(OCC)C(NC(=O)Nc1ccc(Cl)cc1)C(N)=O (centres undefined),2,0,-1,4,45*,-5
Cc1nc(NC(=O)COc2ccccc2)sc1C(=O)Nc1cccc(Cl)c1,-9,0,-6,-3,27*,-17
O=C1NC(=O)C(=Cc2ccccc2[N+](=O)[O-])S1,.,9,.,-2,25*,44*
O=C1NC(=O)/C(=C/c2ccc(-c3cc(C(=O)O)ccc3Cl)o2)S1,-6,6,-72,-10,32*,16
CCCCCCn1cc(CN2CC=CS2(=O)=O)nn1,.,-1,.,.,-2,.
CC(NC(=O)C(C)N1CCN(Cc2ccccc2)CC1)c1ccccc1 (centres undefined),6,-2,2,12,25*,-3
O=C1[C@H]2[C@@H](c3ccccc3)N[C@]3(CCCN(CC4CCCCC4)C3=O)[C@H]2C(=O)N1Cc1ccccc1,.,-1,.,10,0,.
CCCCC(Sc1nc(N)c(NC(=O)c2ccco2)c(=O)[nH]1)C(=O)O (centres undefined),-5,-2,12,3,26*,2
CCCCC(Sc1nc(N)c(NC(=O)c2ccc(OCC)cc2)c(=O)[nH]1)C(=O)O (centres undefined),-1,3,7,-2,8,.
CN(CCOc1ccccc1)CC(=O)Nc1ccc(S(=O)(=O)N2CCCC2)cc1,-2,6,-6,11,30*,-5
NC(=O)C1CCCN(CC(O)COCc2ccc(Cl)cc2)C1 (centres undefined),3,-3,4,7,28*,2
O=C(OCc1nnc(-c2ccccc2)o1)c1ccc([N+](=O)[O-])s1,12,0,.,-4,32*,37*
COc1ccc(Cn2c(N)c(C#N)c3nc4ccccc4nc32)cc1,-16,3,39*,-21,37*,-1
C[C@H](CO)N1C[C@H](C)[C@@H](CN(C)S(C)(=O)=O)Oc2ccc(NC(=O)CCC(F)(F)F)cc2C1=O,-3,-1,.,26,-9,.
CSc1ccc(CN(C)CC(=O)Nc2ccc(NC(C)=O)cc2)cc1,1,0,4,4,0,.
COCCn1cnc2c1c(=O)n(CC(=O)NC(=O)NC(C)(C)C)c(=O)n2Cc1ccccc1,.,-4,.,-3,39*,2
O=C(NCCO)Nc1ccc2nsnc2c1,1,-1,2,0,-8,.
O=C(Nc1c(-c2ccc3c(c2)OCO3)[nH][nH]c1=O)c1cccc(C(F)(F)F)c1,.,-4,.,6,55*,9
CN1CCN(S(=O)(=O)c2ccc(NC(=O)c3ccccc3F)cc2)CC1,-5,-2,-3,7,25*,4
COc1ccc(NC(=O)c2cc(-c3ccc(C)c(C)c3O)n[nH]2)cc1Cl,-1,-3,-8,0,75*,2
CNC(=O)CN1C(=O)NC2(CCc3ccccc32)C1=O (centres undefined),-5,-1,1,3,-3,.
COc1ccc(/C=C(\C#N)C(=O)Nc2cccc3ncccc23)cc1OC,1,3,12,-5,-3,.
Cc1noc(C)c1C(=O)OC(C)C(=O)Nc1ccc([N+](=O)[O-])cc1C(F)(F)F (centres undefined),.,4,.,0,-1,.
SMILES,PAD4 inh,PRMT1 inh,GSTO1 counter,E coli Lon inh,TDP2 absorb,TDP2 inh conf
Cc1[nH]c(C)c(S(=O)(=O)N(C)Cc2ccccc2)c1C(=O)N1CCCC1,1,-3,0,-1,28*,-4
S=C(Nc1ccccc1)OC1CCC12CCC(c1ccccc1)CC2 (centres undefined),.,1,.,.,3,.
NNc1nc(-c2ccccc2)nc(-c2ccccc2)c1Br,5,9,-9,6,-16,.
Oc1ccc(CNc2ccccc2F)c2cccnc12,0,5,5,3,-3,.
Cc1cc(Cl)c2oc(C(=O)N3CCN(C(=O)c4ccco4)CC3)c(C)c2c1,-4,-3,5,6,31*,-1
O=C(O)Cc1ccc(N2N=C(c3ccccc3)CC2=O)cc1,.,6,.,0,71*,5
CC(=O)c1ccc(NC(=O)CNC2CCCCC2)cc1,10,3,-1,-4,26*,2
CN(C(=O)CN1C(=O)NC(c2ccccc2)(c2ccccc2)C1=O)C1CCS(=O)(=O)C1 (centres undefined),1,0,.,-20,5,.
COc1ccc(-c2cc(-c3nnc(SCC(=O)N4CCOCC4)n3N)[nH]n2)cc1,.,-3,.,.,1,.
CSCC[C@@H](CO)NC(=O)[C@H]1O[C@@H](n2ccc(N)nc2=O)[C@H](O)[C@@H]1O,.,0,.,9,8,.
COc1cc2[nH]c3c(Cl)ncnc3c2cc1OC,-2,1,9,-4,2,.
COc1ccc(F)cc1S(=O)(=O)NCc1cc(=O)n(C)c(=O)n1C,-3,-1,5,-5,25*,4
CCCCn1c(NC(=O)c2ccccc2)c(C#N)c2nc3ccccc3nc21,.,5,.,-13,84*,85*
COc1ccccc1C(=O)Nc1nc(C)cc(C)n1,4,0,-1,1,25*,1
CSCC(=O)Nc1cc(C)on1,-5,7,0,0,-12,.
Cc1cc(C)n2nc(SCc3cc(=O)oc4cc(C)c(C)cc34)nc2n1,2,.,-2,.,.,.
COc1ccc(CNc2nc3nc(-c4ccccc4)cc(=O)n3[nH]2)cc1OC,-1,5,-9,-5,33*,7
O=C(Nc1ccc(F)cc1)C(c1ccccc1)N1CCN(c2ccncc2)CC1 (centres undefined),.,-4,.,.,-2,.
COc1ccc2c(c1)CNC2CS(=O)(=O)NCCc1ccccc1 (centres undefined),.,5,.,.,10,.
O=C(OCc1cn(Cc2cccc(C(F)(F)F)c2)nn1)N1CCOCC1,.,0,.,.,5,.
Cc1ccc(C)c2c1c1ccccc1n2C,5,1,-6,2,-4,.
CNC(=O)c1ccc(NC(=O)c2ccccc2OCc2c(C)noc2C)cc1,.,-1,.,3,1,.
O=C(Nc1ccc2nc3n(c(=O)c2c1)CCCCC3)c1c(F)ccc([N+](=O)[O-])c1F,12,1,-26,-1,25*,38*
COc1cccc(CNC(=O)Cn2c(-c3ccccc3)cc(C(C)=O)c2C)c1,.,-2,.,.,4,.

# From PubChem BioAssay
